Key:
Mus musculus [1] = test: Toxicity in ICR mouse assessed as aspartate aminotransferase level in serum at 150 mg/kg, po administered via gavage once daily for 14 days (reference value: 111.44 +/- 32.76 U/L); assay type: organism-based; conditions: in vivo, 336 h
How it was run: (§1)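 ICR mice, 5 males + 5 females per group, dosed by gavage once daily at 150 mg/kg (20 ml/kg) or vehicle for 14 days; killed after the 14th dose; blood from abdominal aorta under ether anaesthesia for hematology and clinical chemistry; mean ± SD, n = 10.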

Mus musculus [2] = test: Toxicity in ICR mouse assessed as monocyte level in serum at 150 mg/kg, po administered via gavage once daily for 14 days (reference value: 12.93 +/- 3.61%); assay type: organism-based; conditions: in vivo, 336 h
How it was run: (§2)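 Haematology on abdominal aortic blood taken at necropsy under ether anaesthesia after 14 daily gavage doses (20 ml/kg) in ICR mice, 5 per sex per group, vehicle control. Parameters: WBC, RBC, haemoglobin, platelets, reticulocyte ratio and differential leukocyte counts; mean ± SD, n = 10.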

Mus musculus [3] = test: Toxicity in ICR mouse assessed as blood glucose level at 150 mg/kg, po administered via gavage once daily for 14 days (reference value: 3.64 +/- 0.79 umol/L); assay type: organism-based; conditions: in vivo, 336 h; how it was run: as §1
Mus musculus [4] = test: Toxicity in ICR mouse assessed as albumin level in serum at 150 mg/kg, po administered via gavage once daily for 14 days (reference value: 25.87 +/- 1.67 g/l); assay type: organism-based; conditions: in vivo, 336 h; how it was run: as §1
Mus musculus [5] = test: Toxicity in ICR mouse assessed as liver weight at 150 mg/kg, po administered via gavage once daily for 14 days (reference value: 4.365 +/- 0.222 g); assay type: organism-based; conditions: in vivo, 336 h
Mus musculus [6] = test: Toxicity in ICR mouse assessed as heart weight at 150 mg/kg, po administered via gavage once daily for 14 days (reference value: 0.539 +/- 0.094 g); assay type: organism-based; conditions: in vivo, 336 h
Mus musculus [7] = test: Toxicity in ICR mouse assessed as total cholesterol level at 150 mg/kg, po administered via gavage once daily for 14 days (reference value: 0.93 +/- 0.31 mmol/L); assay type: organism-based; conditions: in vivo, 336 h
Mus musculus [8] = test: Toxicity in ICR mouse assessed as total bile acid level at 150 mg/kg, po administered via gavage once daily for 14 days (reference value: 5.67 +/- 2.45 umol/L); assay type: organism-based; conditions: in vivo, 336 h
Mus musculus [9] = test: Toxicity in ICR mouse assessed as alkaline phosphatase level in serum at 150 mg/kg, po administered via gavage once daily for 14 days (reference value: 114.44 +/- 21.78 U/L); assay type: organism-based; conditions: in vivo, 336 h; how it was run: as §1
Mus musculus [10] = test: Toxicity in ICR mouse assessed as effect on food consumption at 150 mg/kg, po administered via gavage once daily for 14 days; assay type: organism-based; conditions: in vivo, 336 h
How it was run: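 ICR mice, 5 male + 5 female per group, gavage once daily for 14 days, vehicle control; food intake recorded on day 1 of dosing and then twice weekly, with daily clinical observation.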

Mus musculus [11] = test: Toxicity in ICR mouse assessed as total protein level in serum at 150 mg/kg, po administered via gavage once daily for 14 days (reference value: 53.97 +/- 1.56 g/l); assay type: organism-based; conditions: in vivo, 336 h
Mus musculus [12] = test: Toxicity in ICR mouse assessed as reticulocyte level in serum at 150 mg/kg, po administered via gavage once daily for 14 days (reference value: 4.73 +/- 0.56%); assay type: organism-based; conditions: in vivo, 336 h; how it was run: as §2
Mus musculus [13] = test: Toxicity in ICR mouse assessed as serum creatine kinase level at 150 mg/kg, po administered via gavage once daily for 14 days (reference value: 705.78 +/- 330.84 U/L); assay type: organism-based; conditions: in vivo, 336 h
Mus musculus [14] = test: Toxicity in ICR mouse assessed as creatinine level in serum at 150 mg/kg, po administered via gavage once daily for 14 days (reference value: 25.22 +/- 3.42 umol/L); assay type: organism-based; conditions: in vivo, 336 h
Mus musculus [15] = test: Toxicity in ICR mouse assessed as brain weight at 150 mg/kg, po administered via gavage once daily for 14 days (reference value: 1.686 +/- 0.241 g); assay type: organism-based; conditions: in vivo, 336 h
Mus musculus [16] = test: Toxicity in ICR mouse assessed as WBC count at 150 mg/kg, po administered via gavage once daily for 14 days (reference value: 7.03 +/- 1.56 10^9/L); assay type: organism-based; conditions: in vivo, 336 h; how it was run: as §1
Mus musculus [17] = test: Toxicity in ICR mouse assessed as lymphocyte level in serum at 150 mg/kg, po administered via gavage once daily for 14 days (reference value: 57.65 +/- 13.53%); assay type: organism-based; conditions: in vivo, 336 h; how it was run: as §2
Mus musculus [18] = test: Toxicity in ICR mouse assessed as total bilirubin level in serum at 150 mg/kg, po administered via gavage once daily for 14 days (reference value: 9.95 +/- 2.18 umol/L); assay type: organism-based; conditions: in vivo, 336 h
Mus musculus [19] = test: Toxicity in ICR mouse assessed as neutrophil level in serum at 150 mg/kg, po administered via gavage once daily for 14 days (reference value: 27.74 +/- 16.27%); assay type: organism-based; conditions: in vivo, 336 h; how it was run: as §2
Mus musculus [20] = test: Toxicity in ICR mouse assessed as platelet count at 150 mg/kg, po administered via gavage once daily for 14 days (reference value: 1260.3 +/- 137.87 10^9/L); assay type: organism-based; conditions: in vivo, 336 h; how it was run: as §2
Mus musculus [21] = test: Toxicity in ICR mouse assessed as kidney weight at 150 mg/kg, po administered via gavage once daily for 14 days (reference value: 1.51 +/- 0.211 g); assay type: organism-based; conditions: in vivo, 336 h
Mus musculus [22] = test: Toxicity in ICR mouse assessed as ovary weight at 150 mg/kg, po administered via gavage once daily for 14 days (reference value: 0.079 +/- 0.007 g); assay type: organism-based; conditions: in vivo, 336 h
Mus musculus [23] = test: Toxicity in ICR mouse assessed as body weight at 150 mg/kg, po administered via gavage once daily for 14 days (reference value: 25.8 +/- 3.5 g); assay type: organism-based; conditions: in vivo, 336 h
Mus musculus [24] = test: Toxicity in ICR mouse assessed as gamma glutamyltransferase level in serum at 150 mg/kg, po administered via gavage once daily for 14 days (reference value: 0 U/L); assay type: organism-based; conditions: in vivo, 336 h
Mus musculus [25] = test: Toxicity in ICR mouse assessed as serum glutamate dehydrogenase level at 150 mg/kg, po administered via gavage once daily for 14 days (reference value: 13.78 +/- 2.86 U/L); assay type: organism-based; conditions: in vivo, 336 h
Mus musculus [26] = test: Toxicity in ICR mouse assessed as alanine aminotransferase level in serum at 150 mg/kg, po administered via gavage once daily for 14 days (reference value: 28.33 +/- 9.89 U/L); assay type: organism-based; conditions: in vivo, 336 h; how it was run: as §1
Nonstructural protein 5A = biological target: T1, Nonstructural protein 5A (Hepatitis C virus, UniProt Q5L478); test: Inhibition of NS5A in HCV genotype 6a; parameters: species or system Hepatitis C virus subtype 6a
T1 sequence (Q5L478 whole entry): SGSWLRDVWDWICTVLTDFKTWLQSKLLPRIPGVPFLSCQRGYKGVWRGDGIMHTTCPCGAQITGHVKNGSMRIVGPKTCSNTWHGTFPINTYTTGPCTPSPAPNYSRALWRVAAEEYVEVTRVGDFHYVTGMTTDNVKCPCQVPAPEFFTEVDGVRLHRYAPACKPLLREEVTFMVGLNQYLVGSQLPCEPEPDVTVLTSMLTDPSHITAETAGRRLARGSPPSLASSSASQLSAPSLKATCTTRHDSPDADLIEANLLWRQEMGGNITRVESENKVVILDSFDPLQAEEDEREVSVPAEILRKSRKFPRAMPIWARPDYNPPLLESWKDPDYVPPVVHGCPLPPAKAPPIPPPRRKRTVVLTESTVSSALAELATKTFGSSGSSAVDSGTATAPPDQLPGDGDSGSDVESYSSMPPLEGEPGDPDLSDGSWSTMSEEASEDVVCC

SMILES: CC[Si](CC)(CC)c1ccc(N2[C@H](c3ccc(NC(=O)[C@@H]4CCCN4C(=O)[C@@H](NC(=O)OC)C(C)C)cc3)CC[C@H]2c2ccc(NC(=O)[C@@H]3CCCN3C(=O)[C@@H](NC(=O)OC)C(C)C)cc2)cc1
- Activity (Mus musculus [1]): 110.6 U/L
- Activity (Mus musculus [2]): 12.44%
- Activity (Mus musculus [3]): 4.18 mmol/L
- Activity (Mus musculus [4]): 25.38 g/L
- Activity (Mus musculus [5]): 4.346 g
- Activity (Mus musculus [6]): 0.567 g
- Activity (Mus musculus [7]): 0.85 mmol/L
- Activity (Mus musculus [8]): 10.5 µmol/L
- Activity (Mus musculus [9]): 105.7 U/L
- Activity (Mus musculus [10]): Non-Toxic
- Activity (Mus musculus [11]): 52.31 g/L
- Activity (Mus musculus [12]): 3.88%
- Activity (Mus musculus [13]): 953.3 U/L
- Activity (Mus musculus [14]): 23.2 µmol/L
- Activity (Mus musculus [15]): 1.807 g
- Activity (Mus musculus [16]): 6.2 ×10⁹ /L
- Activity (Mus musculus [17]): 52.54%
- Activity (Mus musculus [18]): 11.24 µmol/L
- Activity (Mus musculus [19]): 33.12%
- Activity (Mus musculus [20]): 1263.4 ×10⁹ /L
- Activity (Mus musculus [21]): 1.579 g
- Activity (Mus musculus [22]): 0.097 g
- Activity (Mus musculus [23]): 24 g
- Activity (Mus musculus [24]): 0.03 U/L
- Activity (Mus musculus [25]): 15.1 U/L
- Activity (Mus musculus [26]): 25.3 U/L

SMILES: COC(=O)N[C@H](C(=O)N1CCC[C@H]1C(=O)Nc1ccc([C@@H]2CC[C@@H](c3ccc(NC(=O)[C@@H]4CCCN4C(=O)[C@@H](NC(=O)OC)C(C)C)cc3)N2c2ccc(C(C)(C)C)cc2)cc1)C(C)C [OMBITASVIR]
- EC50 (Nonstructural protein 5A): 0.055 nM

From ChEMBL document CHEMBL4196017, “Design, synthesis and identification of silicon-containing HCV NS5A inhibitors with pan-genotype activity” (Eur J Med Chem, 2018)
